Ecoli rRNA inh: inhibitors of bacterial rRNA selective over humanized ribosomes; 350,000 tested, 1.6% active; AID 720706; E. coli WT GFP vs humanized-ribosome RFP mutants, fluorescence, 24 h; active compounds read low; DMSO median 0, no signal -100; GFP signal change (wild-type ribosome), % (concentration not given with the values);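 active = significant combined selectivity score with lowered wild-type GFP, culture density cut under 30%, mutant RFP and density less affected; inactive = any of these conditions unmet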
FGF22 binding: binders of recombinant human FGF22 by thermal shift; Q9HCT0; SYPRO orange fluorescence; percent of sucrose octasulfate shift, DMSO zero; activity (Tm shift, normalised), % at 9.99 µM; 340,000 tested, 1.5% active; AID 651658;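 active = mean Tm shift, scaled 0 neutral to 100 positive control, at about 1.3% or above, every replicate too, limit read from the data; inconclusive = no clear call, values can overlap the other calls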
Target sequence (Q9HCT0 whole entry, looked up): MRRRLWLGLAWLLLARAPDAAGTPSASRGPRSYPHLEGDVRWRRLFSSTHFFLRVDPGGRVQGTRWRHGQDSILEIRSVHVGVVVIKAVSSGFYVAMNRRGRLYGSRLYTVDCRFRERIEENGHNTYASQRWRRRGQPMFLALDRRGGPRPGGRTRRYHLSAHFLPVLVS
ERAP1 HTS inh: inhibitors of human ERAP1 aminopeptidase; Q9NZ08; recombinant ERAP1, Leu-AMC fluorescence, 60 min; inhibition, % at 10.7 µM; 340,000 tested, 0.15% active;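 active = mean replicate inhibition of at least 30%, or all replicates individually reaching that 30% level; inactive = mean below 30% and not every replicate reaching it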;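 note: 0% = neutral control wells and 100% = L-leucinethiol positive control wells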
Cneo AK release: Cryptococcus neoformans lysis via adenylate kinase release; C. neoformans lysis, adenylate kinase release luminescence, 4 h; normalised: neutral wells 0, clomiphene wells 100; lysis activity, % at 15 µM; 360,000 tested, 0.2% active; AID 651654;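 active = mean lysis activity across replicates of at least 80%, whatever share of replicates individually reach that level; inactive = mean lysis activity below 80%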
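Material: C. neoformans cells | Amount: Yeast cell density of 5 × 10^6 cells/mL | Medium: Fresh YPD growth medium | Dosing: Single dose | Times: Static 4 h at 37 °C with compound, 1 h detection | Detection: AK luminescence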
HIV Env fusion: blocks HIV Env-driven cell-cell fusion | inhibition, % at 12.3 µM | 360,000 tested, 1.1% active | AID 651610 | HeLa-JRFL Env/CEM21 cell fusion, luciferase;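 active = mean replicate inhibition score of at least 50 and every replicate individually at or above 50; inconclusive = only one of the two criteria met; inactive = mean below 50 and not all replicates reaching 50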;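 note: 0% = plate neutral controls and 100% = maraviroc near 300 nM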
PGC1a acetyl inh: modulators of PGC1a acetylation | U2OS PGC1a acetylation, AlphaScreen anti-acetyl-lysine; with virally co-expressed GCN5 acetyltransferase | inhibition, % at 15.6 µM | 350,000 tested, 0.17% active | AID 651687;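 active = every replicate shows inhibition of at least 40%; inconclusive = mean inhibition at least 40% but some replicate below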;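 note: 0% = neutral control wells and 100% = positive control wells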
Starred values were filed as active, the others as inactive; ? = inconclusive; . = not tested or not shown; ! = not active in a repeat; [ ] = remark or other dose. The list is not random: actives were taken first. Their share in the collection is about 3.5%.

SMILES	Ecoli rRNA inh	FGF22 binding	ERAP1 HTS inh	Cneo AK release	HIV Env fusion	PGC1a acetyl inh
CCOC(=O)N1CCN(C(=O)C(=O)NNC(=O)COc2ccc(Cl)cc2)CC1	.	44*	-1	.	9	.
COc1ccc(S(=O)(=O)/N=C2\C=C(Nc3ccc(O)cc3)C(=O)c3ccccc32)cc1	-45	0	-3	0	75*	.
Cn1nc(C(=O)Nc2cccc(S(=O)(=O)N3CCCC3)c2)c2ccccc2c1=O	4	0	2	2	.	-44
CC1(C)CC2CC(C)(CN2S(=O)(=O)c2cccc(C(=O)OCC(=O)NC(N)=O)c2)C1 (stereo unspecified)	-4	.	24	3	91*	.
O=C(c1ccc2c3c(cccc13)CC2)C1CCCN(Cc2cccnc2)C1 (stereo unspecified)	-17	0	.	-2	27	-1
COc1ccc(CN(C)C[C@@H]2Oc3ccc(NC(=O)C4CC4)cc3C(=O)N([C@H](C)CO)C[C@H]2C)cc1	0	0	0	106*	-3[16.7 µM]	5
O=C1CCCc2c1sc1nc3n(c(=O)c21)CCCCC3	.	.	.	0	-87	-5
O=c1cc(-c2ccccc2[N+](=O)[O-])oc2ccccc12	-8	43*	0	.	20	5
O=c1ccc2c([nH]1)CCCCCCCCCC2	-7	0	-1	-1	56*	-17
O=C(OCCN1CCOCC1)C(c1ccccc1)c1ccccc1	.	.	.	.	.	-20
CC(C)OC(=O)c1cc(=O)[nH]c2ccccc12	.	.	.	-1	.	-4
Cc1oc(-c2cccc(Cl)c2)nc1CS(=O)(=O)CC(=O)NCc1ccco1	-3	1.5*	-1	-1	-3	-4
COc1ccc(N2C(=O)CC(Nc3ccc(C(=O)O)cc3)C2=O)cc1OC (stereo unspecified)	16	43*	1	.	-13	.
Cc1nc(CSc2ccc(Cl)cc2)cc(NCc2ccccc2)n1	.	.	.	6	.	12
O=C(c1ccc(Oc2cc(Cl)cc(Cl)c2)o1)N1CCCCC1	-49*	0	-1	1	12	.
CN(C)S(=O)(=O)c1cccc(NC(=O)CSc2nc3c(cc2C#N)C(=O)CC(C)(C)C3)c1	-11	1	-2	.	70*	.
Nc1ccc2c(c1)C(=O)c1ccc(Cl)cc1-2	-5	1	4	-4	.	2
O=C(C[C@@H]1CC[C@H]2[C@@H](COC[C@@H](O)CN2S(=O)(=O)c2ccc(F)cc2)O1)NCCN1CCCCC1	0	0	1	3	.	-2
O=C(C[C@H]1CC[C@H]2[C@@H](COC[C@H](O)CN2Cc2cccc(Cl)c2)O1)Nc1nccs1	-3	0	4	115*	0[16.7 µM]	-24
CCOC(=O)c1c2c(n(Cc3ccccc3)c1C)C(=O)C(=O)c1ccccc1-2	-42	0	-1	.	78*	.
COc1ccc(-c2cn3cc(C)ccc3n2)cc1F	-31*	0	0	-11	-55	-17
O=C(NNC(=O)C1CC1)c1ccc(-c2ccccc2)cc1	8	0	0	0	.	18
CCCN1C[C@H](C)[C@@H](OC)CN(C)C(=O)c2cc(NC(=O)CC(F)(F)F)ccc2OC[C@@H]1C	3	0	1	.	.	8
C[C@H](CO)N1C[C@H](C)[C@H](CN(C)C(=O)Nc2cccc(F)c2)Oc2ncc(C#CCN(C)C)cc2C1=O	8	0	1	97*	-1[16.7 µM]	0
CC(=O)c1c(Cl)nc2ccc(Br)cc2c1-c1ccccc1	12	0	-1	0	7	.
SMILES	Ecoli rRNA inh	FGF22 binding	ERAP1 HTS inh	Cneo AK release	HIV Env fusion	PGC1a acetyl inh
O=C1[C@H]2[C@@H](c3ccc(Cl)cc3)N3C(=O)N(c4cccc(Br)c4)C(=O)[C@@]3(Cc3ccc(Cl)cc3)[C@H]2C(=O)N1C1CCCCC1	16	0	3	-3	82*	6
COCCCNC(=S)Nc1cc(C)c(C)cc1C	.	0	-2	.	-5	75*
O=C(c1ccccc1F)N(Cc1cccnc1)Cc1cc2cc3c(cc2[nH]c1=O)OCCO3	18	43*	3	0	11	-2
O=C(Oc1cccccc1=O)c1ccccc1	0	0	11	2	0	-13
C[C@H]1CN([C@@H](C)CO)C(=O)c2cc(C3=CCCC3)cnc2O[C@@H]1CN(C)C(=O)CN(C)C	3	0	1	1	2[16.7 µM]	9
COCCN(C(=O)C(=O)NC1CCCC1)C(C(=O)NC1CCCC1)c1ccccc1F (stereo unspecified)	3	44*	-2	1	12	-3
COCCNC(=O)C[C@@H]1CC[C@@H]2[C@H](COC[C@@H](O)CN2S(=O)(=O)c2ccccc2C)O1	0	0	-1	91*	.	1
Cc1cc(N2C(=O)C(O)=C(C(=O)c3cccs3)C2c2ccccc2)no1 (stereo unspecified)	.	.	.	-1	-74	-15
C(/C=C/c1ccccc1)=N/N1CCN(c2ccccc2)CC1	.	.	.	1	-85	4
Cc1ccc(CSCCNC(=O)CN(c2cccc([N+](=O)[O-])c2)S(C)(=O)=O)cc1	-4	1	-2	.	55*	.
c1ccc(CSc2nc3ccccc3[nH]2)cc1	-22*	0	.	-8	-263	-12
COc1ccc(/C=N/Nc2nonc2N)c(OC)c1	-1	0	-2	.	65*	.
COc1ccc(/C=N\NC(=O)c2ccc(Cn3cc(Br)c([N+](=O)[O-])n3)o2)c(OC)c1C	19	44*	-1	.	26	.
CCN(c1ccccc1)S(=O)(=O)c1ccc(Cl)c(NC(=O)CSc2n[nH]c(N)n2)c1	-19*	0	4	.	-18	.
CC(C)NC(=O)Nc1ccc2c(c1)C(=O)N([C@@H](C)CO)C[C@@H](C)[C@H](CN(C)Cc1ccc(C(=O)O)cc1)OCCCC[C@H](C)O2	3	1.6*	-3	46	13[16.7 µM]	?
COc1cc(C(=O)N(Cc2cccnc2)Cc2cc3cc4c(cc3[nH]c2=O)OCCO4)cc(OC)c1OC	.	.	.	-4	1	4
COC(=O)Cn1cnc2c(Cl)nc(F)nc21	21	0	.	-3	89*	-12
O=C1C=C(NCc2ccco2)CCC1	2	0	2	1	.	-3
O=C(C[C@@H]1CC[C@@H]2[C@H](COC[C@H](O)CN2C(=O)Nc2ccc(Cl)cc2)O1)NCC1CC1	-39	0	-1	-3	.	5
CCN1CCN(c2ccc(S(=O)(=O)N3CCCCC3)cc2NC(=O)/C=C/c2ccc(F)cc2)CC1	-2	0	2	-2	7	.
O=C(CNS(=O)(=O)c1ccc2ccccc2c1)NCCc1ccccn1	2	0	-2	5	9	2
C=CCN1C(=O)N[C@@H]2c3ccccc3O[C@@]1(COCc1ccc(OC)cc1)[C@@H]2CO	.	0	0	-3	-15[16.7 µM]	7
